Assay results from different studies.
Target: Ephrin type-A receptor 1 (EPHA1, Homo sapiens, UniProt P21709)
Sequence (P21709 26-976, as in one of the studies): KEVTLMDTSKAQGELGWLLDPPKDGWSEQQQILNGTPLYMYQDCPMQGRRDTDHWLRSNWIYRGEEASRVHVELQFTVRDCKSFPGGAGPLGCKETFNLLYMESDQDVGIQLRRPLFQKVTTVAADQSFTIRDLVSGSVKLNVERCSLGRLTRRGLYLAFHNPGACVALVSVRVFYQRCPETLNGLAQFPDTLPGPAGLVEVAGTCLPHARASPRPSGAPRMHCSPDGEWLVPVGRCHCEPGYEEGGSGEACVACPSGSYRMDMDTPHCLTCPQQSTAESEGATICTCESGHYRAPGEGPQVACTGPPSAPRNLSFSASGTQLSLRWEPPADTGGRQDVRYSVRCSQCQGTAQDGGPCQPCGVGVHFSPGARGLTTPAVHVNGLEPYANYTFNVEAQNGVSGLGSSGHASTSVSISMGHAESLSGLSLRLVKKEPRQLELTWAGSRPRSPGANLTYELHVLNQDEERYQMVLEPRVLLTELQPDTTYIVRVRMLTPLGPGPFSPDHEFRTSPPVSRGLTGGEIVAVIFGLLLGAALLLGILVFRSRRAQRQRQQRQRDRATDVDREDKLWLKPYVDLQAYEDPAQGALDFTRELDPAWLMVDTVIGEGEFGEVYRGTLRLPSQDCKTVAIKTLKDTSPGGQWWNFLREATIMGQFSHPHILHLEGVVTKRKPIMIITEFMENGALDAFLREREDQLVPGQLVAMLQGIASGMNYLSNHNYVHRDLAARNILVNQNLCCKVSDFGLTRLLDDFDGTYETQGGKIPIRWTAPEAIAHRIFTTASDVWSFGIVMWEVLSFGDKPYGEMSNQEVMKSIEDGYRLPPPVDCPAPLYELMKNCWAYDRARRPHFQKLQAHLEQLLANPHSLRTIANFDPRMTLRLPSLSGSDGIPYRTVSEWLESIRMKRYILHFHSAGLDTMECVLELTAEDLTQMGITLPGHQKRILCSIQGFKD

C[C@@H]1CCN(C(=O)CC#N)C[C@@H]1N(C)c1ncnc2[nH]ccc12
remaining signal (cell-free assay; 0.5 µM): 98%

Cc1ccc(C(=O)Nc2ccc(CN3CCN(C)CC3)c(C(F)(F)F)c2)cc1C#Cc1cnc2cccnn12
remaining signal (cell-free assay; 23.5 nM): 55%

O=C(O)[C@@H]1[C@@H](Cn2nnc3ccccc3c2=O)CC[C@H]1C(=O)c1ccc(OCCC2CCOCC2)cc1
remaining binding (cell-free assay; competition with immobilised ligand; 1 µM): 100%

CNC(=O)c1cc(Oc2ccc(NC(=O)Nc3ccc(Cl)c(C(F)(F)F)c3)cc2)ccn1
inhibition (enzyme activity; inhibitor; 0.3 µM): 23%

COc1cc2ncnc(Nc3ccc(Oc4ccccc4)cc3C)c2cc1OC
inhibition (enzyme activity; inhibitor; 1 µM): 11%

COc1cccc2c(NCc3ccccc3)nc(-n3c(N)nc4ccccc43)nc12
inhibition (target engagement in cells; inhibitor; chemoproteomics; 20 mM): -22.2%

CCCOc1ccc(OC)c(F)c1C(=O)c1ccc(C(=O)N[C@@H]2CNC[C@H]2NC(=O)c2ccc3[nH]ncc3c2)cc1
remaining activity (enzyme activity; inhibitor; 10 µM): 85%

O=C(Nc1cnn(-c2csc(C(=O)NC3COC3)c2)c1)Nc1ccccc1Cl
remaining activity (enzyme activity; inhibitor; 5 µM): 99.1%

Nc1c(C(=O)NCc2ccc(C(=O)NCCCC3CCCCC3)cc2)cnn1-c1ccccc1
remaining binding (cell-free assay; competition with immobilised ligand; 0.1 µM): 100%

CC(C)(C)c1nc2c(s1)c1nc(N)ncc1c1ccc(NS(=O)(=O)c3c(F)cccc3F)c(F)c12
remaining activity (enzyme activity; inhibitor; radiometric; 1 µM): 94%

O=C(Nc1cccnn1)N1CCC(=Cc2cccc(Oc3ccc(C(F)(F)F)cn3)c2)CC1
remaining binding (cell-free assay; competition with immobilised ligand; 1 µM): 100%

COc1cc(Cl)c(C(=O)N[C@@H](CN[C@H]2CC[C@@H](N)CC2)Cc2ccc(C#N)cc2)cc1-c1ccc(CN[C@H](C)c2ccc(C)cc2)o1
remaining activity (enzyme activity; inhibitor; 1 µM): 105%

Cc1ccc(Nc2nccc(N(C)c3ccc4c(C)n(C)nc4c3)n2)cc1S(N)(=O)=O
inhibition (enzyme activity; inhibitor; 10 µM): 85%

C[C@@H]1CN(c2cc(-c3nn(C)c4ccc(OC5(C)CC5)cc34)ncn2)C[C@H](C)O1
remaining binding (cell-free assay; competition with immobilised ligand; 1 µM): 100%

CCCS(=O)(=O)Nc1ccc(F)c(C(=O)c2c[nH]c3ncc(-c4ccc(Cl)cc4)cc23)c1F
inhibition (enzyme activity; inhibitor; 1 µM): < 10%

O=C1Nc2ccc(Cl)cc2C1=Cc1cc(Cl)c(O)c(Cl)c1
remaining signal (cell-free assay; 0.5 µM): 88.9%

O=C1CCc2cc(Nc3cc(OC4CCOCC4)c([N+](=O)[O-])cc3Cl)ccc2N1
remaining binding (cell-free assay; competition with immobilised ligand; 1 µM): 81%

COc1cc(-c2cc(-c3ccc(N4CCNCC4)cc3)cnc2C)cc(OC)c1OC
inhibition (enzyme activity; inhibitor; 0.1 µM): 3%
